Source: ChEMBL document CHEMBL1759958, “Disassembly of preformed amyloid beta fibrils by small organofluorine molecules” (Bioorg Med Chem Lett, 2011)
Activity calls are given as the source filed them. The calls are words filed in the database; no cut-off is given here.

Columns and labels:
[1] = Induction of disassembly of preformed amyloid beta (1 to 40) fibrils assessed as decrease in fibril amount at 10:1 compound to amyloid beta ratio by thioflavin T fluorescence method
Method in brief: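 Aβ1-40 fibrils were grown at 100 μM final in 10 mM HEPES/100 mM NaCl, pH 7.4, at 37°C with 77 rpm shaking until THT saturation. Compound was added from 0.15 M DMSO stock, vortexed and re-incubated under the same conditions, then sampled periodically into 5 μM ThT (glycine-NaOH, pH 8.5). Read at ex 430/em 484 nm, ThT background subtracted, normalized to Aβ-only control; 3–4 parallel runs, mean ± SD.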

[2] = Induction of disassembly of preformed amyloid beta (1 to 40) fibrils assessed as disaggregated fibrils at 10:1 compound to amyloid beta ratio for 4 days by fourier-transform infrared spectroscopy
Method in brief: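 Preformed Aβ1-40 fibrils (100 μM, HEPES pH 7.4, grown at 37°C with 77 rpm shaking to THT saturation) were exposed to compound added from DMSO stock and re-incubated at 37°C with shaking. For FTIR, 20 μl aliquots were lyophilized and mixed with 0.2 g solid KBr.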

[3] = Induction of disassembly of preformed amyloid beta (1 to 40) fibrils assessed as disaggregated fibrils at 10:1 compound to amyloid beta ratio for 4 days by atomic force microscopy
Method in brief: (§1)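 Synthetic Aβ1-40 dissolved in 100 mM NaOH, diluted to 100 μM in 10 mM HEPES (100 mM NaCl, 0.02% NaN3, pH 7.4), grown at 37°C with shaking (77 rpm) until ThT saturation. Compound added from 0.15 M DMSO stock at 10:1 molar ratio, vortexed 30 s, re-incubated 37°C shaking. Aliquots of 2-5 μL spotted on fresh mica for 30-60 s, water-rinsed, air-dried. Imaged by non-contact AFM.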

[4] = Induction of disassembly of preformed amyloid beta (1 to 40) fibrils assessed as disaggregated fibrils at 10:1 compound to amyloid beta ratio for 1 day by atomic force microscopy; method in brief: as §1
[5] = Induction of disassembly of preformed amyloid beta (1 to 40) fibrils assessed as disaggregated fibrils at 10:1 compound to amyloid beta ratio for 6 days by atomic force microscopy; method in brief: as §1
[6] = Induction of disassembly of preformed amyloid beta (1 to 40) fibrils assessed as disaggregated fibrils at 10:1 compound to amyloid beta ratio by atomic force microscopy; settings: TDE = time-dependent effect; method in brief: as §1

Row | Compound | Activity [1] | Activity [2] | other results
1 | CCOC(=O)C(O)(c1c[nH]c2ccc(I)cc12)C(F)(F)F (racemic) | Active |  | 
2 | CCOC(=O)C(O)(c1c[nH]c2ccc(C)cc12)C(F)(F)F (racemic) | Active |  | 
3 | CCOC(=O)C(O)(c1c(C)[nH]c2ccc(C(=O)OC)cc12)C(F)(F)F (racemic) | Active | Active | 
4 | CCOC(=O)[C@@](O)(c1c[nH]c2ccc(I)cc12)C(F)(F)F | Active | Active | Activity [3]: Active
5 | COc1ccc2[nH]cc(CCNC(C)=O)c2c1 | Active | Active | 
6 | CCOC(=O)[C@](O)(c1c[nH]c2ccc(I)cc12)C(F)(F)F | Active | Active | Activity [3]: Active; Activity [4]: Active; Activity [5]: Active; Activity [6]: tde
7 | CCOC(=O)C(O)(c1c[nH]c2ccccc12)C(F)(F)F (racemic) | Active |  | 
8 | CCOC(=O)C(O)(c1c(C)n(C)c2ccccc12)C(F)(F)F (racemic) | Active |  | 

Continued, in another order:

Row | Activity [1] | Activity [2] | Compound | other results
9 | Active |  | CCOC(=O)C(O)(c1c(C)[nH]c2ccc(C)cc12)C(F)(F)F (racemic) | 
10 | Active | Active | CCOC(=O)[C@](O)(c1c[nH]c2ccc(Br)cc12)C(F)(F)F | 
11 | Active | Active | CCOC(=O)[C@@](O)(c1c[nH]c2ccc(Cl)cc12)C(F)(F)F | Activity [3]: Active
12 | Active | Active | CCOC(=O)C(O)(c1c[nH]c2ccc(Br)cc12)C(F)(F)F (racemic) | 
13 | Active | Active | CCOC(=O)[C@@](O)(c1c[nH]c2ccc(Br)cc12)C(F)(F)F | 
14 | Active |  | CCOC(=O)C(O)(c1c(C)[nH]c2ccc(OC)cc12)C(F)(F)F (racemic) | 
15 | Active | Active | CCOC(=O)C(O)(c1c[nH]c2ccc(Cl)cc12)C(F)(F)F (racemic) | 
16 | Active | Active | CCOC(=O)[C@](O)(c1c[nH]c2ccc(Cl)cc12)C(F)(F)F | 
